In ChEMBL document CHEMBL1811814, “Synthesis and evaluation of indole, pyrazole, chromone and pyrimidine based conjugates for tumor growth inhibitory activities--development of highly efficacious cytotoxic agents” (Eur J Med Chem, 2010):

What was measured:
Assay type in all cases: functional
HCC 2998 [1] = experiment: Growth inhibition of human HCC2998 cells
HCT-15 = experiment: Growth inhibition of human HCT15 cells
KM12 = experiment: Growth inhibition of human KM12 cells
SW-620 = experiment: Growth inhibition of human SW620 cells
SF-295 [2] = experiment: Growth inhibition of human SF295 cells
SF-539 = experiment: Growth inhibition of human SF539 cells
SNB-75 = experiment: Growth inhibition of human SNB75 cells
SK-MEL-5 = experiment: Growth inhibition of human SK-MEL-5 cells
UACC-257 = experiment: Growth inhibition of human UACC257 cells
IGROV-1 [3] = experiment: Growth inhibition of human IGROV1 cells
Procedure, shortened: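 Follow-up panel testing at five concentrations (10^-4, 10^-5, 10^-6, 10^-7 and 10^-8 M) across the 60 human tumor cell lines. GI50 was obtained for each line from the concentration-response data, with the panel average GI50 also reported.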

OVCAR-3 = experiment: Growth inhibition of human OVCAR3 cells
OVCAR-4 = experiment: Growth inhibition of human OVCAR4 cells
OVCAR-8 = experiment: Growth inhibition of human OVCAR8 cells
NCI/ADR-RES [4] = experiment: Growth inhibition of human NCI/ADR-RES cells
CAKI-1 [5] = experiment: Growth inhibition of human Caki1 cells
RXF 393 [6] = experiment: Growth inhibition of human RXF393 cells
SN12C [7] = experiment: Growth inhibition of human SN12C cells
TK-10 = experiment: Growth inhibition of human TK10 cells
MDA-MB-231 [8] = experiment: Growth inhibition of human MDA-MB-231 cells
[9] = Growth inhibition of human Hs 578T cells
MDA-MB-468 = experiment: Growth inhibition of human MDA-MB-468 cells
MOLT-4 = experiment: Growth inhibition of human MOLT4 cells assessed tumor cell growth at 10^-5 M; parameters: scale not given: the % may be the effect or the level left
Procedure, shortened: (§1)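 NCI 60-human-tumor-cell-line panel screen. Each compound was tested at a single concentration of 10^-5 M, and percent growth of tumor cells was recorded for each cell line. Growth inhibition was expressed from these percent-growth values.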

SR = experiment: Growth inhibition of human SR cells assessed tumor cell growth at 10^-5 M; parameters: scale not given: the % may be the effect or the level left
Procedure, shortened: (§2)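 Single-dose screen at 10^-5 M across the 60 human tumor cell line panel, run to NCI standards. The value is the percent growth of each cell line in the presence of compound. Compounds active at this dose moved on to five-concentration testing (10^-4 to 10^-8 M).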

NCI-H23 = experiment: Growth inhibition of human NCI-H23 cells assessed tumor cell growth at 10^-5 M; parameters: scale not given: the % may be the effect or the level left; procedure, shortened: as §1
NCI-H460 [10] = experiment: Growth inhibition of human NCI-H460 cells assessed tumor cell growth at 10^-5 M; parameters: scale not given: the % may be the effect or the level left; procedure, shortened: as §1
HCC 2998 [11] = experiment: Growth inhibition of human HCC2998 cells assessed tumor cell growth at 10^-5 M; parameters: scale not given: the % may be the effect or the level left; procedure, shortened: as §1
HCT-116 = experiment: Growth inhibition of human HCT116 cells assessed tumor cell growth at 10^-5 M; parameters: scale not given: the % may be the effect or the level left; procedure, shortened: as §1
SF-295 [12] = experiment: Growth inhibition of human SF295 cells assessed tumor cell growth at 10^-5 M; parameters: scale not given: the % may be the effect or the level left; procedure, shortened: as §1
SNB-19 = experiment: Growth inhibition of human SNB19 cells assessed tumor cell growth at 10^-5 M; parameters: scale not given: the % may be the effect or the level left; procedure, shortened: as §2
LOX IMVI = experiment: Growth inhibition of human LOXIMVI cells assessed tumor cell growth at 10^-5 M; parameters: scale not given: the % may be the effect or the level left; procedure, shortened: as §1
Malme-3M = experiment: Growth inhibition of human MALME-3M cells assessed tumor cell growth at 10^-5 M; parameters: scale not given: the % may be the effect or the level left; procedure, shortened: as §1
M14 = experiment: Growth inhibition of human M14 cells assessed tumor cell growth at 10^-5 M; parameters: scale not given: the % may be the effect or the level left; procedure, shortened: as §1
MDA-MB-435 = experiment: Growth inhibition of human MDA-MB-435 cells assessed tumor cell growth at 10^-5 M; parameters: scale not given: the % may be the effect or the level left; procedure, shortened: as §1
SK-MEL-2 = experiment: Growth inhibition of human SK-MEL-2 cells assessed tumor cell growth at 10^-5 M; parameters: scale not given: the % may be the effect or the level left; procedure, shortened: as §1
SK-MEL-28 = experiment: Growth inhibition of human SK-MEL-28 cells assessed tumor cell growth at 10^-5 M; parameters: scale not given: the % may be the effect or the level left; procedure, shortened: as §1
IGROV-1 [13] = experiment: Growth inhibition of human IGROV1 cells assessed tumor cell growth at 10^-5 M; parameters: scale not given: the % may be the effect or the level left; procedure, shortened: as §1
NCI/ADR-RES [14] = experiment: Growth inhibition of human NCI/ADR-RES cells assessed tumor cell growth at 10^-5 M; parameters: scale not given: the % may be the effect or the level left; procedure, shortened: as §1
786-0 = experiment: Growth inhibition of human 786-0 cells assessed tumor cell growth at 10^-5 M; parameters: scale not given: the % may be the effect or the level left; procedure, shortened: as §1
CAKI-1 [15] = experiment: Growth inhibition of human Caki1 cells assessed tumor cell growth at 10^-5 M; parameters: scale not given: the % may be the effect or the level left; procedure, shortened: as §1
RXF 393 [16] = experiment: Growth inhibition of human RXF393 cells assessed tumor cell growth at 10^-5 M; parameters: scale not given: the % may be the effect or the level left; procedure, shortened: as §1
SN12C [17] = experiment: Growth inhibition of human SN12C cells assessed tumor cell growth at 10^-5 M; parameters: scale not given: the % may be the effect or the level left; procedure, shortened: as §1
UO-31 = experiment: Growth inhibition of human UO31 cells assessed tumor cell growth at 10^-5 M; parameters: scale not given: the % may be the effect or the level left; procedure, shortened: as §2
DU-145 = experiment: Growth inhibition of human DU145 cells assessed tumor cell growth at 10^-5 M; parameters: scale not given: the % may be the effect or the level left; procedure, shortened: as §1
MDA-MB-231 [18] = experiment: Growth inhibition of human MDA-MB-231 cells assessed tumor cell growth at 10^-5 M; parameters: scale not given: the % may be the effect or the level left; procedure, shortened: as §1
[19] = Growth inhibition of human RPMI8266 cells
EKVX = experiment: Growth inhibition of human EKVX cells
NCI-H322M = experiment: Growth inhibition of human NCI-H322M cells
NCI-H460 [20] = experiment: Growth inhibition of human NCI-H460 cells
COLO 205 = experiment: Growth inhibition of human COLO205 cells
[21] = read-out: LC50 (the source's name)

With O=C1/C(=C\c2coc3ccccc3c2=O)c2ccccc2N1c1c(Cl)cccc1Cl as the molecule, how does the GI50 (HCC 2998 [1]) read?
The GI50 was 4.2 µM.

And the CC50 (HCC 2998 [1]; [21])?
The CC50 was over 100 µM.

What about the GI50 (HCT-15) of the same molecule?
Its GI50 is 0.6 µM.

What about the CC50 (HCT-15; [21]) of the same molecule?
Its CC50 is over 100 µM.

And the GI50 (KM12)?
Its GI50 is 3 µM.

And the CC50 (KM12; [21])?
Its CC50 is over 100 µM.

What about the GI50 (SW-620) of the same molecule?
The GI50 was 5.2 µM.

And the CC50 (SW-620; [21])?
The CC50 was over 100 µM.

What about the GI50 (SF-295 [2]) of the same molecule?
The GI50 was 4.2 µM.

And the CC50 (SF-295 [2]; [21])?
Its CC50 is over 100 µM.

What about the GI50 (SF-539) of the same molecule?
The GI50 was 3 µM.

What about the CC50 (SF-539; [21]) of the same molecule?
Its CC50 is over 100 µM.

And the GI50 (SNB-75)?
The GI50 was 1.9 µM.

And the CC50 (SNB-75; [21])?
Its CC50 is over 100 µM.

What about the GI50 (SK-MEL-5) of the same molecule?
Its GI50 is 2.4 µM.

And the CC50 (SK-MEL-5; [21])?
Its CC50 is over 100 µM.

And the GI50 (UACC-257)?
The GI50 was 4.5 µM.

What about the CC50 (UACC-257; [21]) of the same molecule?
Its CC50 is over 100 µM.

What about the GI50 (IGROV-1 [3]) of the same molecule?
The GI50 was 1.6 µM.

And the CC50 (IGROV-1 [3]; [21])?
The CC50 was 97.9 µM.

What about the GI50 (OVCAR-3) of the same molecule?
Its GI50 is 2.6 µM.

And the CC50 (OVCAR-3; [21])?
The CC50 was over 100 µM.

What about the GI50 (OVCAR-4) of the same molecule?
The GI50 was 3.6 µM.

What about the CC50 (OVCAR-4; [21]) of the same molecule?
Its CC50 is over 100 µM.

What about the GI50 (OVCAR-8) of the same molecule?
Its GI50 is 5.4 µM.

And the CC50 (OVCAR-8; [21])?
The CC50 was over 100 µM.

And the GI50 (NCI/ADR-RES [4])?
The GI50 was 3.3 µM.

What about the CC50 (NCI/ADR-RES [4]; [21]) of the same molecule?
The CC50 was over 100 µM.

What about the GI50 (CAKI-1 [5]) of the same molecule?
Its GI50 is 2.4 µM.

And the CC50 (CAKI-1 [5]; [21])?
The CC50 was over 100 µM.

And the GI50 (RXF 393 [6])?
Its GI50 is 1.8 µM.

What about the CC50 (RXF 393 [6]; [21]) of the same molecule?
Its CC50 is 69.1 µM.

And the GI50 (SN12C [7])?
The GI50 was 3.3 µM.

What about the CC50 (SN12C [7]; [21]) of the same molecule?
Its CC50 is over 100 µM.

What about the GI50 (TK-10) of the same molecule?
The GI50 was 3.3 µM.

And the CC50 (TK-10; [21])?
The CC50 was over 100 µM.

What about the GI50 (MDA-MB-231 [8]) of the same molecule?
Its GI50 is 3.8 µM.

What about the CC50 (MDA-MB-231 [8]; [21]) of the same molecule?
The CC50 was over 100 µM.

And the GI50 [9]?
Its GI50 is 9.1 µM.

And the CC50 [9, 21]?
The CC50 was over 100 µM.

What about the GI50 (MDA-MB-468) of the same molecule?
The GI50 was 2.4 µM.

What about the CC50 (MDA-MB-468; [21]) of the same molecule?
The CC50 was over 100 µM.

And the Activity (MOLT-4)?
Its Activity is 19.03%.

And the Activity (SR)?
Its Activity is 19.47%.

What about the Activity (NCI-H23) of the same molecule?
The Activity was 55.41%.

What about the Activity (NCI-H460 [10]) of the same molecule?
The Activity was 19.05%.

And the Activity (HCC 2998 [11])?
The Activity was 53%.

And the Activity (HCT-116)?
Its Activity is 35.61%.

What about the Activity (SF-295 [12]) of the same molecule?
Its Activity is -12.01%.

What about the Activity (SNB-19) of the same molecule?
The Activity was 62.58%.

And the Activity (LOX IMVI)?
Its Activity is 37.07%.

And the Activity (Malme-3M)?
Its Activity is 83.75%.

And the Activity (M14)?
The Activity was 43.38%.

And the Activity (MDA-MB-435)?
The Activity was 14.46%.

What about the Activity (SK-MEL-2) of the same molecule?
The Activity was 85.69%.

And the Activity (SK-MEL-28)?
The Activity was 47.32%.

And the Activity (IGROV-1 [13])?
Its Activity is 48.69%.

And the Activity (NCI/ADR-RES [14])?
Its Activity is 36.14%.

What about the Activity (786-0) of the same molecule?
The Activity was 27.05%.

And the Activity (CAKI-1 [15])?
Its Activity is -7.88%.

What about the Activity (RXF 393 [16]) of the same molecule?
The Activity was 44.09%.

What about the Activity (SN12C [17]) of the same molecule?
Its Activity is 59.48%.

What about the Activity (UO-31) of the same molecule?
Its Activity is 42.56%.

And the Activity (DU-145)?
Its Activity is 24.59%.

What about the Activity (MDA-MB-231 [18]) of the same molecule?
The Activity was 60.45%.

What about the GI50 [19] of the same molecule?
The GI50 was 1.2 µM.

And the CC50 [19, 21]?
The CC50 was 69.1 µM.

And the GI50 (EKVX)?
The GI50 was 2.8 µM.

What about the CC50 (EKVX; [21]) of the same molecule?
The CC50 was over 100 µM.

What about the GI50 (NCI-H322M) of the same molecule?
The GI50 was 5.8 µM.

What about the CC50 (NCI-H322M; [21]) of the same molecule?
The CC50 was over 100 µM.

And the GI50 (NCI-H460 [20])?
The GI50 was 2 µM.

What about the CC50 (NCI-H460 [20]; [21]) of the same molecule?
The CC50 was over 100 µM.

And the GI50 (COLO 205)?
Its GI50 is 3.8 µM.
